The results in this text go back to ChEMBL document CHEMBL3244181, “Synthesis and biological activity of cocaine analogues. 2. 6H-[2]Benzopyrano[4,3-c]pyridin-6-ones” (J Med Chem, 1979).

What is called IC50 is the concentration that inhibits the measured activity by half. Low readings indicate higher potency, high ones lower potency. What is called inhibition is the share of the control response that was lost under treatment. Read a low inhibition as a response near the control.

A short description of assay [1]: Inhibition of [3H]norepinephrine reuptake at norepinephrine transporter in CD Charles River albino rat brain synaptosomes after 5 mins by scintillation counting analysis. The format is subcellular. An outline of the steps:
(§1)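 Synaptosomes were taken from the 0.8/1.2 M sucrose gradient interface and resuspended in Krebs Ringer phosphate with pargyline (1.6 mg/100 mL) and glucose (237 mg/100 mL). They were incubated with unlabelled norepinephrine and [3H]norepinephrine for 5 min at 30 °C, quenched with cold buffer, and pelleted at 10000g. Pellet counts, minus post-incubation tracer blanks, gave % inhibition as (control − sample)/control cpm.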

The species entered for assay [2] is Rattus norvegicus. Description: Inhibition of [3H]norepinephrine reuptake at norepinephrine transporter in CD Charles River albino rat brain synaptosomes at 10^-5 M after 5 mins by scintillation counting analysis. The format is subcellular. An outline of the steps: as §1
The species named for assay [3] is Rattus norvegicus. Description: Inhibition of [3H]norepinephrine reuptake at norepinephrine transporter in rat brain at 10^-5 M by scintillation counting analysis. The format is tissue-based.
The target in assay [4] is Sodium-dependent serotonin transporter (Homo sapiens) (UniProt P31645). The experiment in a line: Inhibition of serotonin reuptake at SERT (unknown origin) at 10^-5 M.
For assay [5], the target named is Sodium-dependent dopamine transporter (Homo sapiens) (UniProt Q01959). Description: Inhibition of dopamine reuptake at DAT (unknown origin) at 10^-5 M.
Chain of Sodium-dependent dopamine transporter (Homo sapiens) (Q01959 whole entry): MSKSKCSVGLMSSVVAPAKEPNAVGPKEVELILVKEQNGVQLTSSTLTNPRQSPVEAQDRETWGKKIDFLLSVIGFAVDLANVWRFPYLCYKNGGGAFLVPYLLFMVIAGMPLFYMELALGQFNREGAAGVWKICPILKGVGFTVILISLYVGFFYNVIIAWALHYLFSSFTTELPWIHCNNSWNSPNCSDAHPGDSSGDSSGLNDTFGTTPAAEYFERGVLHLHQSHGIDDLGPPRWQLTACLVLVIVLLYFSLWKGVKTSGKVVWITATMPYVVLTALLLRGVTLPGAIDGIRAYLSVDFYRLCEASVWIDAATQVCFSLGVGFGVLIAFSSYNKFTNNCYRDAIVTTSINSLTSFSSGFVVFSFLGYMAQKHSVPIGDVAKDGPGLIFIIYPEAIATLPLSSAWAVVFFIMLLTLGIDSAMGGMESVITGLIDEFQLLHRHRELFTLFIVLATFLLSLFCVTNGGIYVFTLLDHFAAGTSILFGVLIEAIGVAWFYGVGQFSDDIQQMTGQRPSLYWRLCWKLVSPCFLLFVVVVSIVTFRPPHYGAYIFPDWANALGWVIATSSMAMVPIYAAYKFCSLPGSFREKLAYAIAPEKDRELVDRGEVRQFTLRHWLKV

Chain of Sodium-dependent serotonin transporter (Homo sapiens) (P31645 whole entry, looked up): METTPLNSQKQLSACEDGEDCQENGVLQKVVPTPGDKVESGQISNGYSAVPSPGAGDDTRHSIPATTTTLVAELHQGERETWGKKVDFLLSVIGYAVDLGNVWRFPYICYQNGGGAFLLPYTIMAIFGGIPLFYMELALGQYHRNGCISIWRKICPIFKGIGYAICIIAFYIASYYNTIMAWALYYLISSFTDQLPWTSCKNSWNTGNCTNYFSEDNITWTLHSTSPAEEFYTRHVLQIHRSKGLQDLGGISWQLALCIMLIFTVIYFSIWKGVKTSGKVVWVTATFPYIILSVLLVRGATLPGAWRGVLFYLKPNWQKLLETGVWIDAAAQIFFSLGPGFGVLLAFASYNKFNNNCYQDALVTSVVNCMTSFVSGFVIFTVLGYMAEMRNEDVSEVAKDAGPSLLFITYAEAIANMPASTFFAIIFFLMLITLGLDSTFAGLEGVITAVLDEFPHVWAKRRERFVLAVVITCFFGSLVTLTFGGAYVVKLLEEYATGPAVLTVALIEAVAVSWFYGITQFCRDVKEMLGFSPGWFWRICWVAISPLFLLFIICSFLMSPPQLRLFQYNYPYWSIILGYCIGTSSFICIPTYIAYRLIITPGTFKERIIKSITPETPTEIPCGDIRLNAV

In assay [1], `CN1[C@@H]2CC[C@H]1C[C@H](OC(=O)c1ccccc1)C2` came in with an IC50 of 5.6 µM.

`CN1CCc2oc(=O)c3ccccc3c2C1` came in with an IC50 in assay [1] of 320 µM.

`CN1CC[C@H]2OC(=O)c3ccccc3[C@H]2C1` (relative stereo) displayed an IC50 in assay [1] of 650 µM. In assay [2], this compound came in with an inhibition of 0%.

With `CN1CC[C@H]2OC(=O)c3ccccc3[C@@H]2C1` (relative stereo), the inhibition is 11% in assay [3], 0% in assay [4], 36% in assay [2] and 3% in assay [5]. This compound also yielded an IC50 in assay [1] of 320 µM.

Consider `COC(=O)[C@H]1[C@@H](OC(=O)c2ccccc2)C[C@@H]2CC[C@H]1N2C` [COCAINE], for which the IC50 in assay [1] was found to be 0.575 µM.
